Measured values of several laboratories.
Lines come from different studies, so protocols differ.
Organism: Mycolicibacterium smegmatis
Observed: microbial growth

Cl.N=C(N)N/N=C/c1ccc(-c2ccc(/C=N/Nc3ccccc3Cl)cc2)cc1
MIC (MC2155): 1.7 µg/mL

CCCCCCc1ccc(-c2nc(N)[nH]c2C(F)(F)F)cc1
MIC (broth dilution; ATCC700084 MC^2155): > 200 µM

CO[C@@H]1[C@@H](OC(N)=O)[C@@H](O)[C@H](Oc2ccc3c(O)c(NC(=O)c4ccc(O)c(CC=C(C)C)c4)c(=O)oc3c2C)OC1(C)C
MIC (resazurin; MC^2155; 24 h): 8 µg/mL

Cc1ccc(Nc2nc(-c3cc(C(=O)Nc4cccc(C)n4)no3)cs2)cc1
MIC (MC2155): > 64 µg/mL

C[C@H]1c2cccc(O)c2C(=O)C2=C(O)[C@]3(O)C(=O)C(C(N)=O)=C(O)[C@@H](N(C)C)[C@@H]3[C@@H](O)[C@@H]21
MIC (resazurin; MC^2155; 24 h): 0.11 µg/mL

O=C(Nc1ccccc1)c1cc(-c2csc(Nc3ccc(Cl)cc3)n2)on1
MIC (MC2155): > 64 µg/mL

CCCCc1ccc(-c2c[nH]c(N)n2)cc1
MIC (ATCC700084 MC^2155; 48 h): 150 µM

C[C@H]1COc2c(N3CCN(C)CC3)c(F)cc3c(=O)c(C(=O)O)cn1c23
MIC (resazurin; MC^2155; 24 h): 0.14 µg/mL

Cc1ccc(-c2c[nH]c(N)n2)cc1
MIC (ATCC700084 MC^2155; 48 h): 100 µM

Cc1ccc(Nc2nc(-c3cc(C(=O)Nc4ccsc4)no3)cs2)cc1
MIC (MC2155): > 64 µg/mL

CO[C@H]1/C=C/O[C@@]2(C)Oc3c(C)c(O)c4c(O)c(c(/C=N/N5CCN(C)CC5)c(O)c4c3C2=O)NC(=O)/C(C)=C\C=C\[C@H](C)[C@H](O)[C@@H](C)[C@@H](O)[C@@H](C)[C@H](OC(C)=O)[C@@H]1C
MIC (resazurin; MC^2155; 24 h): 0.8 µg/mL

NC[C@@H]1O[C@H](O[C@H]2[C@@H](O)[C@H](O[C@@H]3[C@@H](O)[C@H](N)C[C@H](N)[C@H]3O[C@H]3O[C@H](CO)[C@@H](O)[C@H](O)[C@H]3N)O[C@@H]2CO)[C@H](N)[C@@H](O)[C@@H]1O
MIC (broth dilution; 72 h): 0.5 µg/mL

CCCCCOc1ccc(-c2c[nH]c(N)n2)cc1
MIC (ATCC700084 MC^2155; 48 h): 150 µM

NCC[C@H](O)C(=O)N[C@@H]1C[C@H](N)[C@@H](O[C@H]2O[C@H](CN)[C@@H](O)[C@H](O)[C@H]2O)[C@H](O)[C@H]1O[C@H]1O[C@H](CO)[C@@H](O)[C@H](N)[C@H]1O
MIC (broth dilution; MC2155): ≤ 0.5 µg/mL

CCCCCCCCCCC[C@@H](C[C@@H]1OC(=O)[C@H]1CCCCCC)OC(=O)[C@H](CC(C)C)NC=O
MIC (resazurin; MC^2155): 48 µg/mL

NNC(=O)c1ccncc1
MIC (broth dilution; ATCC700084 MC^2155): 32 µg/mL
